Converted amounts (≈) assume the structure as drawn.
Tests used:
[1] = test system: Mycobacterium tuberculosis; assay: Antitubercular activity against Mycobacterium tuberculosis H37Rv assessed as inhibition of bacterial growth; assay type: functional
[2] = test system: Mycobacterium tuberculosis; assay: Antitubercular activity against Mycobacterium tuberculosis H37Rv assessed as inhibition of bacterial growth measured after 7 days by resazurin assay; assay type: functional; conditions: 168 h, time 7 day
[3] = test system: Mycobacterium tuberculosis; assay: Antitubercular activity against Mycobacterium tuberculosis H37Rv assessed as inhibition of bacterial growth incubated for 6 days by MABA assay; assay type: functional; conditions: 144 h, time 6 day
[4] = test system: Mycobacterium tuberculosis; assay: microbe, parasite or virus in culture; conditions: mc2-7000, 144 h
Vero = assay: Cytotoxicity against African green monkey Vero cells assessed as reduction in cell viability; assay type: cell-based; conditions: Chlorocebus sabaeus
[5] = Selectivity index, ratio of IC50 for African green monkey Vero cells to MIC for Mycobacterium tuberculosis H37Rv; assay type: toxicity; conditions: read-out: Selectivity Index
In short: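 SI was calculated as Vero cell cytotoxicity IC50 divided by H37Rv MIC, both in μg/mL.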

[6] = Metabolic stability of the compound in mouse liver microsomes assessed as parent compound remaining […]; assay type: ADME, Microsome; conditions: read-out: Stabilty
[7] = Metabolic stability of the compound in mouse liver microsomes; assay type: ADME, Microsome
In short: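 Compound was incubated with mouse liver microsomes plus NADPH for 30 min. Remaining substrate concentration was normalized to the time-zero concentration and given as % remaining. The stability call was made from incubations run without the NADPH cofactor.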

[8] = Metabolic stability of the compound in human liver microsomes; assay type: ADME, Microsome
[9] = Tmax in BALB/c mouse at 100 mg/kg, po administered as single dose; assay type: ADME, organism-based; conditions: in vivo
[10] = Elimination half life in BALB/c mouse at 100 mg/kg, po administered as single dose; assay type: ADME, organism-based; conditions: in vivo, read-out: beta t1/2 (converted)
[11] = Elimination half life in BALB/c mouse at 5 mg/kg, iv administered as single dose; assay type: ADME, organism-based; conditions: in vivo, read-out: beta t1/2 (converted)
[12] = Cmax in BALB/c mouse at 5 mg/kg, iv administered as single dose; assay type: ADME, organism-based; set-up: route intravenous, dose 5 mg/kg; conditions: in vivo
[13] = Cmax in BALB/c mouse at 100 mg/kg, po administered as single dose; assay type: ADME, organism-based; set-up: route oral, dose 100 mg/kg; conditions: in vivo
[14] = AUC (0 to t) in BALB/c mouse at 5 mg/kg, iv administered as single dose; assay type: ADME, organism-based; set-up: dose 5 mg/kg; conditions: in vivo
[15] = AUC (0 to t) in BALB/c mouse at 100 mg/kg, po administered as single dose; assay type: ADME, organism-based; set-up: dose 100 mg/kg; conditions: in vivo
[16] = AUC (0 to infinity) in BALB/c mouse at 5 mg/kg, iv administered as single dose; assay type: ADME, organism-based; set-up: time infinity, route intravenous, dose 5 mg/kg; conditions: in vivo
[17] = AUC (0 to infinity) in BALB/c mouse at 100 mg/kg, po administered as single dose; assay type: ADME, organism-based; set-up: time infinity, route oral, dose 100 mg/kg; conditions: in vivo
[18] = MRT (0 to t) in BALB/c mouse at 5 mg/kg, iv administered as single dose; assay type: ADME, organism-based; conditions: in vivo
[19] = MRT (0 to t) in BALB/c mouse at 100 mg/kg, po administered as single dose; assay type: ADME, organism-based; conditions: in vivo
[20] = MRT (0 to infinity) in BALB/c mouse at 5 mg/kg, iv administered as single dose; assay type: ADME, organism-based; conditions: in vivo
[21] = MRT (0 to infinity) in BALB/c mouse at 100 mg/kg, po administered as single dose; assay type: ADME, organism-based; conditions: in vivo
[22] = Volume of distribution in BALB/c mouse at 5 mg/kg, iv administered as single dose; assay type: ADME, organism-based; conditions: in vivo
[23] = Clearance in BALB/c mouse at 5 mg/kg, iv administered as single dose; assay type: ADME, organism-based; conditions: in vivo
[24] = Oral bioavailability in BALB/c mouse at 100 mg/kg; assay type: ADME, organism-based; conditions: in vivo
[25] = Toxicity in BALB/c mouse infected with Mycobacterium tuberculosis H37Rv assessed as body weight at 100 mg/kg, po administered for 21 days (reference value: 21.32 +/- 1.03 gms); assay type: organism-based; conditions: in vivo, 504 h, time 21 day
[26] = test system: Mycobacterium tuberculosis; assay: In vivo antitubercular activity against Mycobacterium tuberculosis H37Rv infected in BALB/c mouse assessed as reduction in bacterial burden in lungs at 100 mg/kg, po administered for 21 days (reference value: 5.35 +/-0.17 log10CFU); assay type: functional; conditions: time 21 day
[27] = Toxicity in BALB/c mouse infected with Mycobacterium tuberculosis H37Rv assessed as body weight at 25 mg/kg, po administered for 21 days (reference value: 21.32 +/- 1.03 gms); assay type: organism-based; conditions: in vivo, 504 h, time 21 day
[28] = test system: Mycobacterium tuberculosis; assay: In vivo antitubercular activity against Mycobacterium tuberculosis H37Rv infected in BALB/c mouse assessed as reduction in bacterial burden in lungs at 25 mg/kg, po administered for 21 days (reference value: 5.35 +/-0.17 log10CFU); assay type: functional; conditions: time 21 day

Structure (SMILES): COc1ccc(-c2cc(=O)c3cc(O)ccc3o2)cc1
- MIC [1]: > 32 µg/mL

Structure (SMILES): C=CCCCCCCC[C@H]1C(=O)O[C@@H]1CCCCCNC(=O)c1ccc(N(C)C)cc1
- MIC [2]: 1.6 µM (≈ 0.686 µg/mL)

Structure (SMILES): COC(=O)c1c(NC(=O)c2c(F)c(F)c(F)c(F)c2F)sc2c1CCCCC2
- MIC [1]: 1 µM

Structure (SMILES): CCOC(=O)c1c(NC(=O)c2c(F)c(F)c(F)c(F)c2F)sc(C(N)=O)c1C
- MIC [1]: 0.5 µM

Structure (SMILES): CCOC(=O)c1c(NC(=O)c2c(F)c(F)c(F)c(F)c2F)sc2c1CCN(CC)C2
- MIC [3]: 0.23 µM (≈ 0.103 µg/mL)

Structure (SMILES): CNC(=O)c1c(-c2ccc(O)cc2)oc2ccc(O)c(CN3CCCCC3)c12
- MIC [1]: 0.047 µg/mL
- MIC [4]: 0.09 µM (≈ 0.0342 µg/mL)

Structure (SMILES): O=c1cc(-c2ccccc2)oc2ccc(O)c(CN3CCCCC3)c12
- MIC [1]: 3.12 µg/mL

Structure (SMILES): CCOC(=O)c1c(-c2ccccc2)oc2ccc(O)c(CN3CCCC3)c2c1=O
- MIC [1]: > 32 µg/mL

Structure (SMILES): O=c1cc(-c2ccc(Cl)cc2)oc2ccc(O)c(CN3CCC3)c12
- MIC [1]: 28.5 µg/mL

Structure (SMILES): CCOC(=O)c1c(-c2ccccc2)oc2ccc(O)c(CN3CCC3)c2c1=O
- MIC [1]: 14.1 µg/mL

Structure (SMILES): O=c1cc(-c2ccc(O)cc2)oc2ccc(O)c(CN3CCCCC3)c12
- MIC [1]: 3.84 µg/mL

Structure (SMILES): O=c1c(-c2ccc(O)cc2)coc2ccc(O)c(CN3CCCCC3)c12
- MIC [1]: > 32 µg/mL

Structure (SMILES): O=c1cc(-c2ccccc2)oc2ccc(O)c(CN3CCC3)c12
- MIC [1]: 3.22 µg/mL

Structure (SMILES): O=c1cc(-c2ccccc2)oc2ccc(O)c(CN3CC4(CSC4)C3)c12
- MIC [1]: 31.1 µg/mL

Structure (SMILES): CCOC(=O)c1c(-c2ccc(O)cc2)oc2ccc(O)c(CN3CCCC3)c2c1=O
- MIC [1]: > 32 µg/mL

Structure (SMILES): CCN(CC)Cc1c(O)ccc2oc(-c3ccc(O)cc3)cc(=O)c12
- MIC [1]: 29.9 µg/mL

Structure (SMILES): O=c1cc(-c2ccc(O)cc2)oc2ccc(O)c(CN3CCCC3)c12
- MIC [1]: 0.938 µg/mL
- IC50 (Vero): 8.8 µg/mL (≈ 26.1 µM)
- selectivity ratio [5]: 9
- remaining at 0.5 h [6]: 102%
- Stabilty [7]: Stable
- Stabilty [8]: Stable

Structure (SMILES): CCOC(=O)c1c(-c2ccccc2)oc2ccc(O)c(CN3CCCCC3)c2c1=O
- MIC [1]: 31.9 µg/mL

Structure (SMILES): O=c1cc(-c2ccc(O)cc2)oc2ccc(O)c(CN3CCOCC3)c12
- MIC [1]: > 32 µg/mL

Structure (SMILES): O=c1cc(-c2ccc(F)cc2)oc2ccc(O)c(CN3CCC3)c12
- MIC [1]: 3.55 µg/mL

Structure (SMILES): O=c1cc(-c2ccc(O)cc2)oc2ccc(O)c(CNC3CCCCC3)c12
- MIC [1]: > 32 µg/mL

Structure (SMILES): CNC(=O)c1c(-c2ccccc2)oc2ccc(O)c(CN3CCC3)c2c1=O
- MIC [1]: > 32 µg/mL

Structure (SMILES): CNC(=O)c1c(-c2ccccc2)oc2ccc(O)c(CN3CCCC3)c2c1=O
- MIC [1]: > 32 µg/mL

Structure (SMILES): O=c1cc(-c2ccccc2)oc2ccc(O)c(CN3CCCC3)c12
- MIC [1]: 3.68 µg/mL

Structure (SMILES): COc1ccc(-c2cc(=O)c3c(CN4CCCCC4)c(O)ccc3o2)cc1
- MIC [1]: 7.3 µg/mL

Structure (SMILES): Cc1ccc(-c2cc(=O)c3c(CN4CCC4)c(O)ccc3o2)cc1
- MIC [1]: 6.52 µg/mL

Structure (SMILES): O=c1cc(-c2ccc(O)cc2)oc2ccc(O)c(CN3CCC3)c12
- MIC [1]: 0.45 µg/mL
- IC50 (Vero): 53.1 µg/mL (≈ 164 µM)
- selectivity ratio [5]: 117
- remaining at 0.5 h [6]: 96%
- Stabilty [7]: Stable
- Stabilty [8]: Stable
- Tmax [9]: 15 min
- half-life [10]: 85.2 min
- half-life [11]: 76.8 min
- Cmax [12]: 4460 ng/mL
- Cmax [13]: 1660 ng/mL
- AUC(0-t) [14]: 1030 ng·h/mL
- AUC(0-t) [15]: 4220 ng·h/mL
- AUC(0-inf) [16]: 1040 ng·h/mL
- AUC(0-inf) [17]: 4290 ng·h/mL
- MRT last [18]: 36.6 min
- MRT last [19]: 1.7 h
- MRT inf [20]: 41.4 min
- MRT inf [21]: 1.82 h
- Vd [22]: 8.86 L/kg
- clearance [23]: 80.1 mL/min/kg
- bioavailability [24]: 20.5%
- Activity [25]: 20.57 g
- Activity [26]: 4.77 log10CFU

Structure (SMILES): CCOC(=O)c1c(-c2ccc(O)cc2)oc2ccc(O)c(CN3CCC3)c2c1=O
- MIC [1]: 7.91 µg/mL

Structure (SMILES): O=c1cc(-c2ccc(O)cc2)oc2ccc(O)c(CN3CCCCCC3)c12
- MIC [1]: 7.2 µg/mL

Structure (SMILES): CN(C)Cc1c(O)ccc2oc(-c3ccc(O)cc3)cc(=O)c12
- MIC [1]: > 32 µg/mL

Structure (SMILES): O=c1cc(-c2ccc(O)cc2)oc2ccc(O)c(CN3CC4(CSC4)C3)c12
- MIC [1]: 15.3 µg/mL

Structure (SMILES): CNC(=O)c1c(-c2ccccc2)oc2ccc(O)c(CN3CCCCC3)c2c1=O
- MIC [1]: > 32 µg/mL

Structure (SMILES): NNC(=O)c1ccncc1 [ISONIAZID]
- MIC [1]: 0.039 µg/mL
- Activity [27]: 20.9 g
- Activity [28]: 1.76 log10CFU

Structure (SMILES): CO[C@H]1/C=C/O[C@@]2(C)Oc3c(C)c(O)c4c(O)c(c(/C=N/N5CCN(C)CC5)c(O)c4c3C2=O)NC(=O)/C(C)=C\C=C\[C@H](C)[C@H](O)[C@@H](C)[C@@H](O)[C@@H](C)[C@H](OC(C)=O)[C@@H]1C [RIFAMPIN]
- MIC [1]: 0.057 µg/mL
